Laboratory results: article PMC11634041 (Nature, 2024)

Experiments:
human HCN1 (full length) = target: T1, human HCN1 (full length) (Homo sapiens, UniProt O60741); assay: two-electrode voltage clamp, oocytes; format: cell-based; settings: 30 μM propofol, 20 min incubation; pH 7.4; allosteric inhibitor
T1 sequence (O60741 1-890): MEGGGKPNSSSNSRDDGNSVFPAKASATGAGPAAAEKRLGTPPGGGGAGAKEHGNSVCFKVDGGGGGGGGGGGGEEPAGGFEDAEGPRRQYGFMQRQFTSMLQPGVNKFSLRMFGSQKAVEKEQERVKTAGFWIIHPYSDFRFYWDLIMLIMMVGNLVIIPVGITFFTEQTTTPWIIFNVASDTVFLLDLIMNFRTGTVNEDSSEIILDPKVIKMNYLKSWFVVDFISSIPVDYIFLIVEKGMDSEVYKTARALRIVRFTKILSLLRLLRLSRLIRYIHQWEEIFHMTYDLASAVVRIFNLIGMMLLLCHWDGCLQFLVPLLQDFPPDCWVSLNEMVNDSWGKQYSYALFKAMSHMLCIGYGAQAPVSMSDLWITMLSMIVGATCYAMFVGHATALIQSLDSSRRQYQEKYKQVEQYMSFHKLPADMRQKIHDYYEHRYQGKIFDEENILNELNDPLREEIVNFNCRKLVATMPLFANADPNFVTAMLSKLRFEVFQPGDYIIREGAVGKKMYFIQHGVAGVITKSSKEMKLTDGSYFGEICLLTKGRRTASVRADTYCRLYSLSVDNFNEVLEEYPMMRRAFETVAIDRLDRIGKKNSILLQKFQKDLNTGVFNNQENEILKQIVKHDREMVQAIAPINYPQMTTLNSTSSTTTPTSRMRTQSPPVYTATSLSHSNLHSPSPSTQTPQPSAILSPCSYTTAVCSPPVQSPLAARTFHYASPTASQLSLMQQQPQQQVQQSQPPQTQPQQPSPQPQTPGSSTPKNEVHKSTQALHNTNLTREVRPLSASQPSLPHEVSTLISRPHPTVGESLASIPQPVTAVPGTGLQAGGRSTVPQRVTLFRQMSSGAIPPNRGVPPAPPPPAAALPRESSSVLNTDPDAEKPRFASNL
Outline: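 Full-length human HCN1 RNA (wild type or mutant), made by in vitro transcription, injected into defolliculated Xenopus laevis oocytes. Oocytes stored at 16°C in 1:2 diluted L-15 medium with 2.5% penicillin-streptomycin and 5 mM HEPES pH 7.5. Two-electrode clamp used 3 M KCl-filled electrodes (0.1–0.5 MΩ current, 1–5 MΩ voltage).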

[1] = target: spHCN (R332C background, Alexa-488 labelled, called WT) (Strongylocentrotus purpuratus, UniProt O76977, R332C/M375L); assay: two-electrode voltage clamp, oocytes; format: cell-based; settings: 100 μM ZD7288; pore blocker control; Alexa-488-labelled channel
cryo-EM structure = target: the molecule itself; assay: cryo-EM structure

In the case of CC(C)c1cccc(C(C)C)c1O [propofol, 2,6-di-iso-propylphenol], the “ΔV1/2 (mV) / I / Iapo (%)” value (human HCN1 (full length)) is reported as −30.9 ± 6.4 mV.

In the case of CCN(c1ccccc1)c1cc(NC)[n+](C)c(C)n1 [ZD7288], the “two-electrode voltage clamp, oocytes” value [1] is reported as “currents from spHCN M375L channels are blocked by the HCN-channel blocker ZD7288”.

B1: human HCN1EM M305L in lipid nanodiscs (natural protein, UniProt O60741 1-890, looked up)
chain: MEGGGKPNSSSNSRDDGNSVFPAKASATGAGPAAAEKRLGTPPGGGGAGAKEHGNSVCFKVDGGGGGGGGGGGGEEPAGGFEDAEGPRRQYGFMQRQFTSMLQPGVNKFSLRMFGSQKAVEKEQERVKTAGFWIIHPYSDFRFYWDLIMLIMMVGNLVIIPVGITFFTEQTTTPWIIFNVASDTVFLLDLIMNFRTGTVNEDSSEIILDPKVIKMNYLKSWFVVDFISSIPVDYIFLIVEKGMDSEVYKTARALRIVRFTKILSLLRLLRLSRLIRYIHQWEEIFHMTYDLASAVVRIFNLIGMLLLLCHWDGCLQFLVPLLQDFPPDCWVSLNEMVNDSWGKQYSYALFKAMSHMLCIGYGAQAPVSMSDLWITMLSMIVGATCYAMFVGHATALIQSLDSSRRQYQEKYKQVEQYMSFHKLPADMRQKIHDYYEHRYQGKIFDEENILNELNDPLREEIVNFNCRKLVATMPLFANADPNFVTAMLSKLRFEVFQPGDYIIREGAVGKKMYFIQHGVAGVITKSSKEMKLTDGSYFGEICLLTKGRRTASVRADTYCRLYSLSVDNFNEVLEEYPMMRRAFETVAIDRLDRIGKKNSILLQKFQKDLNTGVFNNQENEILKQIVKHDREMVQAALPRESSSVLNTDPDAEKPRFASNL
B1: binds (cryo-EM structure).
